Assay results reported in ChEMBL document CHEMBL4184152, “Thioether-stapled macrocyclic inhibitors of the EH domain of EHD1” (Bioorg Med Chem, 2018).
Active and inactive are the calls of the source. No cut-off for these calls is given here. Where a SMILES comes first, the peptide text is derived from it.

Experiments:
[1] = biological target: T1, EH domain-containing protein 1 (Homo sapiens) (UniProt Q9H4M9); assay: Inhibition of EHD1-EH in human HeLa cells assessed as reduction in internalized transferrin-488 recycling at 50 uM measured after 60 mins by pulse-chase method; assay type: cell-based
T1 sequence (whole entry): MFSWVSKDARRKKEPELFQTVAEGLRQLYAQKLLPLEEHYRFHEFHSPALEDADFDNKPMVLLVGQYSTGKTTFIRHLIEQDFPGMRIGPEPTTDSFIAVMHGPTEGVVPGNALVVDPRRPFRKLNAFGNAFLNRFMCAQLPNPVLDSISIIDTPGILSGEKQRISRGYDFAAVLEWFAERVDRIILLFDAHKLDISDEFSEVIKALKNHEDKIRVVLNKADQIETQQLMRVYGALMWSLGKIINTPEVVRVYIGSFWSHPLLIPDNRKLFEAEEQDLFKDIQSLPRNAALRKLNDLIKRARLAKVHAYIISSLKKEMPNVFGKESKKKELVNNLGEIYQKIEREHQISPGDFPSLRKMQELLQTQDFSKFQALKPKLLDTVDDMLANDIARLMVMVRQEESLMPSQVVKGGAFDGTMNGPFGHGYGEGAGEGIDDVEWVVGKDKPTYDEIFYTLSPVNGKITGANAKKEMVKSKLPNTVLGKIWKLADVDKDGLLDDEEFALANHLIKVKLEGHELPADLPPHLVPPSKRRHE
How it was run: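 HeLa cells were grown in DMEM/10% FBS to 80% confluence, then starved 30 min in DMEM with 0.5% BSA. Cells got a 60-min pulse with Tf-488 (25 µg/mL), with inhibitor present. A 30-min chase followed with 2 mg/mL unlabeled transferrin plus inhibitor, 0.2% DMSO final. Cells were washed in cold PBS, trypsinized and fixed. Flow cytometry counted 10,000 live cells; 50 µM primaquine was the positive control.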

[2] = biological target: T2, EH domain-containing protein 1 (Homo sapiens, UniProt Q9H4M9); assay: Binding affinity to GST-fused EHD1 EH domain (unknown origin) expressed in Escherichia coli BL21 cells measured after 1 hr in presence of 150 mM NaCl by fluorescence polarization assay
T2 sequence (Q9H4M9 whole entry): T1 sequence (whole entry)
How it was run: (§1)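 NaCl was 15 mM or 150 mM. Polarization was read 1 h after probe addition and re-read later to confirm equilibrium. Kd came from curve fits; technical triplicates, three independent experiments.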

[3] = organism: Homo sapiens; assay: Selectivity ratio of IC50 for GST-fused Eps15 EH2 domain (unknown origin) expressed in Escherichia coli BL21 cells to IC50 for GST-fused EHD1 EH domain (unknown origin)
[4] = biological target: T3, Epidermal growth factor receptor substrate 15 (Homo sapiens, UniProt P42566); assay: Binding affinity to GST-fused Eps15 EH2 domain (unknown origin) expressed in Escherichia coli BL21 cells under high salt condition by fluorescence polarization assay
T3 sequence (P42566 whole entry): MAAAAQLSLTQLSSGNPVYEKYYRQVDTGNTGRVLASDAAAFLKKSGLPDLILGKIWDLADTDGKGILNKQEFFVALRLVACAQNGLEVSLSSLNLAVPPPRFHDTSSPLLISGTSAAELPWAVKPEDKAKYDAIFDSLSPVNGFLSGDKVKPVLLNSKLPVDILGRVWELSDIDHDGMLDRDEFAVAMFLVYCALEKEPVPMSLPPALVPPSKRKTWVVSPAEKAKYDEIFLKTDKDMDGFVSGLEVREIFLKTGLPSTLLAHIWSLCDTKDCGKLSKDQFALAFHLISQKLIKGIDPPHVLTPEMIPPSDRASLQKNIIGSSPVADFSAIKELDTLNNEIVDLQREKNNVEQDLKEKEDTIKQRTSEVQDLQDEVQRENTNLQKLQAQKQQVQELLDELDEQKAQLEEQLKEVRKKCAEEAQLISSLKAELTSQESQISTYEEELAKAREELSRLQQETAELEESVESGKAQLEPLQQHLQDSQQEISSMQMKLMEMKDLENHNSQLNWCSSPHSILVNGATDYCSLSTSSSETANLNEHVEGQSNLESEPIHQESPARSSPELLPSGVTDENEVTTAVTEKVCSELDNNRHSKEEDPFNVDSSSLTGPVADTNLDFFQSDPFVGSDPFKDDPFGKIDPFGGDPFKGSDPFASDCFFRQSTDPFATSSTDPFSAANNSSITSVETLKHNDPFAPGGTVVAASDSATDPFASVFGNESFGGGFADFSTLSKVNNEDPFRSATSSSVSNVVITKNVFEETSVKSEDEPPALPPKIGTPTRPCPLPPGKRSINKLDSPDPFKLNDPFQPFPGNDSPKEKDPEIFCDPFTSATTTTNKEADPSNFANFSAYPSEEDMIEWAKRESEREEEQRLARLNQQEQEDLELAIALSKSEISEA
How it was run: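 Eps15-EH2 protein concentration was set by A280 using an extinction coefficient of 13980 M-1cm-1. Binding of fluorescein-labeled peptides to Eps15-EH2 was measured in an FP direct binding format with varying protein concentration.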

[5] = biological target: T2, EH domain-containing protein 1; assay: Binding affinity to GST-fused EHD1 EH domain (unknown origin) expressed in Escherichia coli BL21 cells measured after 1 hr in presence of 15 mM NaCl by fluorescence polarization assay; how it was run: as §1

inhibition [1]	Kd [2] [µM]	IC50 [4] [µM]	Kd [5] [µM]	SMILES	Ratio IC50 [3]
inactive				NC(=O)C[C@@H]1NC(=O)[C@H](Cc2ccc(O)cc2)NC(=O)CNC(=O)CNC(=O)[C@H](CCC(=O)O)NC(=O)[C@H](CCC(=O)O)NC(=O)[C@H](Cc2ccccc2)NC(=O)[C@@H]2CCCN2C1=O (HELM PEPTIDE1{Y.N.P.F.E.E.G.G}$PEPTIDE1,PEPTIDE1,1:R1-8:R2$$$V2.0)	
	15.1	> 100	3	CC(=O)N(CCCC[C@@H]1NC(=O)CNC(=O)[C@H](CCC(=O)O)NC(=O)[C@H](CCC(=O)O)NC(=O)[C@H](Cc2ccccc2)NC(=O)[C@@H]2CCCN2C(=O)[C@H](CC(N)=O)NC(=O)[C@H](Cc2ccc(O)cc2)NC1=O)C(=O)c1ccccc1-c1c2ccc(=O)cc-2oc2cc(O)ccc12 (HELM PEPTIDE1{E.E.G.[CC(=O)N(CCCC[C@H](N[*:1])C(=O)[*:2])C(=O)c1ccccc1-c1c2ccc(=O)cc-2oc2cc(O)ccc12].Y.N.P.F}$PEPTIDE1,PEPTIDE1,1:R1-8:R2$$$V2.0)	15
Active				COc1cc(NC(C)CCCN)c2ncccc2c1 (configuration not stated)	
inactive				C#CCCC(=O)N[C@H]1CSCc2ccc(cc2)CSCCNC(=O)[C@H](CCC(=O)O)NC(=O)[C@H](CCC(=O)O)NC(=O)[C@H](Cc2ccccc2)NC(=O)[C@@H]2CCCN2C(=O)[C@H](CC(N)=O)NC(=O)[C@H](Cc2ccc(O)cc2)NC1=O (HELM PEPTIDE1{[C#CCCC(=O)[*:2]].C.Y.N.P.F.E.E}|CHEM1{[c1cc(C[*:1])ccc1CSCCN[*:2]]}$PEPTIDE1,CHEM1,2:R3-1:R1|PEPTIDE1,CHEM1,8:R2-1:R2$$$V2.0)	
